Reference: ChEMBL document CHEMBL1811763, “Design, syntheses, and kinetic evaluation of 3-(phenylamino)oxazolidine-2,4-diones as potent cytochrome bc₁ complex inhibitors” (Bioorg Med Chem, 2011)
Calls of active or inactive are those of the source. The rule behind the calls is not given here.

Legend:
[1] = Inhibition of pig heart succinate-cytochrome c reductase (Electron transport protein complex 2/3) assessed as increase of cytochrome c by spectrophotometer; parameters: species or system Sus scrofa
Sus scrofa [2] = species: Sus scrofa; assay: Inhibition of pig heart Succinate-ubiquinone oxidoreductase assessed as decrease of 2,6-dichlorophenolindophenol by spectrophotometer
In short: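 Complex II activity within porcine SCR, with succinate and DCIP as substrates. Final concentrations: 100 mM PBS pH 7.4, 0.3 mM EDTA, 20 mM succinate, 53 µM DCIP; adding enzyme starts the reaction. DCIP reduction was followed as absorbance decrease at 600 nm (ε 21 mM⁻¹ cm⁻¹).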

Sus scrofa [3] = species: Sus scrofa; assay: Inhibition of pig heart Cytochrome b-c1 complex assessed as oxidation of DBH2 by spectrophotometer
In short: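 Porcine SCR preparation at 0.1 nM, reaction with 100 µM oxidized cytochrome c and 100 µM DBH2 in 100 mM PBS (pH 7.4), 0.3 mM EDTA; run at 23 °C both without and with 750 µM lauryl maltoside. For kinetics, DBH2 was varied over 20–200 µM with 0–5000 nM inhibitor, and Ki was fitted on a competitive model. DBH2 concentration was set from A288–A320.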

[4] = Non-competitive inhibition of pig heart succinate-cytochrome c reductase (Electron transport protein complex 2/3) using cytochrome c as substrate by Line-weaverBurk plot analysis; parameters: species or system Sus scrofa
In short: (§1)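 Overall succinate→cytochrome c activity of porcine SCR (0.1 nM) was measured at 23 °C in 100 mM PBS pH 7.4, 0.3 mM EDTA and 20 mM succinate. Cytochrome c was varied over 1.16–16.02, with inhibitor at graded levels. Km(cyt c), Vmax and Ki came from double-reciprocal plots, assuming non-competitive inhibition.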

[5] = Competitive inhibition of pig heart Cytochrome b-c1 complex using DBH2 as substrate in absence of lauryl maltoside by Line-weaverBurk plot analysis; parameters: species or system Sus scrofa
[6] = Competitive inhibition of pig heart Cytochrome b-c1 complex using DBH2 as substrate in presence of lauryl maltoside by Line-weaverBurk plot analysis; parameters: species or system Sus scrofa
In short: (§2)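 Porcine SCR preparation (0.1 nM) as the bc1 source, at 23 °C in 100 mM PBS pH 7.4, 0.3 mM EDTA and 750 lauryl maltoside. Substrates were 100 oxidized cytochrome c and DBH₂ varied over 20–200. Cytochrome c reduction was followed with and without inhibitor. Km(DBH₂), Vmax and Ki came from double-reciprocal plots, assuming competitive inhibition.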

[7] = Competitive inhibition of pig heart Cytochrome b-c1 complex using DBH2 as substrate by Line-weaverBurk plot analysis; parameters: species or system Sus scrofa; in short: as §2
Sus scrofa [8] = species: Sus scrofa; assay: Activity of pig heart succinate-cytochrome c reductase (Electron transport protein complex 2/3) using cytochrome c as substrate by Line-weaverBurk plot analysis; format: tissue-based; in short: as §1
Sus scrofa [9] = species: Sus scrofa; assay: Activity of pig heart Cytochrome b-c1 complex using DBH2 as substrate by Line-weaverBurk plot analysis; in short: as §2
Sus scrofa [10] = species: Sus scrofa; assay: Ratio Ki for pig heart Cytochrome b-c1 complex to Ki for pig heart succinate-cytochrome c reductase (Electron transport protein complex 2/3)
Sus scrofa [11] = species: Sus scrofa; assay: Inhibition of pig heart Succinate-ubiquinone oxidoreductase assessed as decrease of 2,6-dichlorophenolindophenol at 20 uM by spectrophotometer
Sus scrofa [12] = species: Sus scrofa; assay: Ratio Vmax for pig heart succinate-cytochrome c reductase (Electron transport protein complex 2/3) to Vmax for pig heart Cytochrome b-c1 complex

Structure (SMILES) | IC50 [1] [nM] | inhibition (Sus scrofa [2]) | inhibition (Sus scrofa [3]) | further results
CC1(c2ccc(Oc3ccccc3)cc2)OC(=O)N(Nc2ccc(C(=O)O)cc2)C1=O (centres undefined) | 5310 | inactive | Active | –
CC1(c2ccc(Oc3ccccc3)cc2)OC(=O)N(Nc2ccc(F)cc2Br)C1=O (centres undefined) | 60 | inactive | Active | –
Cc1ccc(NN2C(=O)OC(C)(c3ccc(Oc4ccccc4)cc3)C2=O)cc1 (centres undefined) | 23.8 | inactive | Active | –
CC1(c2ccc(Br)nc2)OC(=O)N(Nc2ccccc2)C1=O (centres undefined) | > 1000 | inactive | Active | –
Cc1ccc(NN2C(=O)OC(C)(c3ccc(Br)nc3)C2=O)cc1 (centres undefined) | > 1000 | inactive | Active | –
CC1(c2ccc(Oc3ccccc3)cc2)OC(=O)N(Nc2ccc(C#N)cc2)C1=O (centres undefined) | 275 | inactive | Active | –
CO/C=C(/C(=O)OC)c1ccccc1Oc1cc(Oc2ccccc2C#N)ncn1 [AZOXYSTROBIN] | – | – | – | IC50 [4]: 291 nM; Ki [4]: 295 nM; IC50 [5]: 435 nM; IC50 [6]: 527 nM; Ki [7]: 204 nM; Km (Sus scrofa [8]): 4.37 µM; Vmax (Sus scrofa [8]): 0.0099 µM/s; Km (Sus scrofa [9]): 72.1 µM; Vmax (Sus scrofa [9]): 0.0528 µM/s
CC1(c2ccc(Oc3ccccc3)cc2)OC(=O)N(Nc2ccc(Cl)cc2)C1=O (centres undefined) | 18.8 | inactive | Active | –
Cc1cccc(C)c1NN1C(=O)OC(C)(c2ccc(Oc3ccccc3)cc2)C1=O (centres undefined) | 1520 | inactive | Active | –
COc1ccc(NN2C(=O)OC(C)(c3ccc(Br)nc3)C2=O)cc1 (centres undefined) | > 1000 | inactive | Active | –
CC1(c2ccc(Br)nc2)OC(=O)N(Nc2ccc(C#N)cc2)C1=O (centres undefined) | > 1000 | inactive | Active | –
Cc1ccc(NN2C(=O)OC(C)(c3ccc(Oc4ccccc4)cc3)C2=O)c(C)c1 (centres undefined) | 15.9 | inactive | Active | –
CC1(c2ccc(Oc3ccccc3)cc2)OC(=O)N(Nc2ccc(C(F)(F)F)cc2)C1=O (centres undefined) | 63.3 | inactive | Active | –
CC1(c2ccc(Br)nc2)OC(=O)N(Nc2ccc([N+](=O)[O-])cc2)C1=O (centres undefined) | > 1000 | inactive | Active | –
CC1(c2ccc(Oc3ccccc3)cc2)OC(=O)N(Nc2ccc(Br)cc2)C1=O (centres undefined) | 9.44 | inactive | Active | IC50 [4]: 9.03 nM; Ki [4]: 9.44 nM; IC50 [5]: 337 nM; IC50 [6]: 1050 nM; Ki [7]: 329 nM; Ratio Ki (Sus scrofa [10]): 35; inhibition (Sus scrofa [11]): inactive; Ratio (Sus scrofa [12]): 0.14; Km (Sus scrofa [8]): 4.45 µM; Vmax (Sus scrofa [8]): 0.0081 µM/s; Km (Sus scrofa [9]): 78 µM; Vmax (Sus scrofa [9]): 0.0574 µM/s
Cc1ccc(NN2C(=O)OC(C)(c3ccc(Br)nc3)C2=O)c(C)c1 (centres undefined) | > 1000 | inactive | Active | –
CC1(c2ccc(Br)nc2)OC(=O)N(Nc2ccc(Cl)cc2)C1=O (centres undefined) | > 1000 | inactive | Active | –
CC1(c2ccc(Oc3ccccc3)cc2)OC(=O)N(Nc2cccc(C(=O)O)c2)C1=O (centres undefined) | 24 | inactive | Active | –
CC1(c2ccc(Br)nc2)OC(=O)N(Nc2ccc(Br)cc2)C1=O (centres undefined) | > 1000 | inactive | Active | –
CC1(c2ccc(Br)nc2)OC(=O)N(Nc2ccc(F)cc2Br)C1=O (centres undefined) | > 1000 | inactive | Active | –
CC1(c2ccc(Br)nc2)OC(=O)N(Nc2ccc(C(F)(F)F)cc2)C1=O (centres undefined) | > 1000 | inactive | Active | –
CC1(c2ccc(Oc3ccccc3)cc2)OC(=O)N(Nc2ccccc2)C1=O (centres undefined) | 3.62 | – | – | IC50 [4]: 4.78 nM; Ki [4]: 3.62 nM; IC50 [5]: 48.2 nM; IC50 [6]: 142 nM; Ki [7]: 51.4 nM; Ratio Ki (Sus scrofa [10]): 15; inhibition (Sus scrofa [11]): inactive; Km (Sus scrofa [8]): 4.47 µM; Vmax (Sus scrofa [8]): 0.0081 µM/s; Km (Sus scrofa [9]): 66.2 µM; Vmax (Sus scrofa [9]): 0.0598 µM/s
Cc1cccc(C)c1NN1C(=O)OC(C)(c2ccc(Br)nc2)C1=O (centres undefined) | > 1000 | inactive | Active | –
COc1ccc(NN2C(=O)OC(C)(c3ccc(Oc4ccccc4)cc3)C2=O)cc1 (centres undefined) | 57.9 | inactive | Active | –
